Where two headings read alike, the source gives them in different places. Each block holds one substance with its values, some of them ahead of it.
Columns and labels:
[1] = In vitro stability of 99mTc-cyclized analogues in PBS; format: physicochemical; conditions: pH 7.4, 37 °C
Method in brief: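 Test peptides were labelled with 99mTc by exchange from 99mTc-glucoheptonate (pH 7.9–8.1, 60 °C, 30 min), purified by radio-RP-HPLC, mixed with gentisic acid and evaporated. They were diluted in PBS or 1 mM cysteine, adjusted to pH 7.4 and incubated at 37 °C. Aliquots at 1, 2, 4 and 24 h were analysed by RP-HPLC for % intact. Replicate measurements used radio-TLC on C18 (10% ammonium acetate; 1:1 TFA-water/acetonitrile).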

[2] = format: in vitro ADME; conditions: mouse, serum, pH 7.4
[3] = Stability of 99mTc-cyclized analogues to cysteine challenge; format: physicochemical; conditions: pH 7.4, 37 °C
[4] = design: species or system CF-1 mice; conditions: mouse
[5] = mouse, cited from earlier work

- percent intact 99mTc-analogue post purification ([1]; 1 h): 98.3 ± 0.5%
- percent intact 99mTc-analogue post purification ([1]; 2 h): 98.0 ± 0.2%
- percent intact 99mTc-analogue post purification ([1]; 4 h): 97.8 ± 0.9%
- percent intact 99mTc-analogue post purification ([1]; 24 h): 94.1 ± 1.4%
- percent intact 99mTc-analogue post purification ([2]; 1 h): 96.7 ± 0.8%
- percent intact 99mTc-analogue post purification ([2]; 2 h): 97.1 ± 0.7%
- percent intact 99mTc-analogue post purification ([2]; 4 h): 97.0 ± 0.2%
- percent intact 99mTc-analogue post purification ([2]; 24 h): 94.7 ± 2.4%
- percent intact 99mTc-analogue post purification ([3]; 10 mM Cys, 1 h): 99.4 ± 0.3%
- percent intact 99mTc-analogue post purification ([3]; 10 mM Cys, 2 h): 99.1 ± 0.5%
- percent intact 99mTc-analogue post purification ([3]; 10 mM Cys, 4 h): 99.3 ± 0.1%
- percent intact 99mTc-analogue post purification ([3]; 10 mM Cys, 24 h): 93.3 ± 0.7%
- In vivo biodistribution, Adrenals ([4]; 150 ug, 1 h): 0.63 ± 0.19 %ID/g
- In vivo biodistribution, Blood ([4]; 150 ug, 1 h): 1.38 ± 0.15 %ID/g
- In vivo biodistribution, Kidney ([4]; 150 ug, 1 h): 2.97 ± 0.19 %ID/g
- In vivo biodistribution, Lg. Int ([4]; 150 ug, 1 h): 0.56 ± 0.04 %ID/g
- In vivo biodistribution, Liver ([4]; 150 ug, 1 h): 1.78 ± 0.59 %ID/g
- In vivo biodistribution, Muscle ([4]; 150 ug, 1 h): 0.43 ± 0.05 %ID/g
- In vivo biodistribution, Pancreas ([4]; 150 ug, 1 h): 0.54 ± 0.10 %ID/g
- In vivo biodistribution, Sm. lnt ([4]; 150 ug, 1 h): 24.29 ± 3.21 %ID/g
- In vivo biodistribution, Spleen ([4]; 150 ug, 1 h): 0.47 ± 0.07 %ID/g
- In vivo biodistribution, Stomach ([4]; 150 ug, 1 h): 5.69 ± 0.45 %ID/g
- In vivo biodistribution, Adrenals ([4]; 1 h): 0.36 ± 0.04 %ID/g
- In vivo biodistribution, Blood ([4]; 1 h): 0.95 ± 0.12 %ID/g
- In vivo biodistribution, Kidney ([4]; 1 h): 2.61 ± 0.64 %ID/g
- In vivo biodistribution, Lg. Int ([4]; 1 h): 0.53 ± 0.08 %ID/g
- In vivo biodistribution, Liver ([4]; 1 h): 1.60 ± 0.17 %ID/g
- In vivo biodistribution, Muscle ([4]; 1 h): 0.26 ± 0.02 %ID/g
- In vivo biodistribution, Pancreas ([4]; 1 h): 0.46 ± 0.15 %ID/g
- In vivo biodistribution, Sm. lnt ([4]; 1 h): 20.28 ± 3.58 %ID/g
- In vivo biodistribution, Spleen ([4]; 1 h): 0.38 ± 0.09 %ID/g
- In vivo biodistribution, Stomach ([4]; 1 h): 2.95 ± 1.42 %ID/g
- In vivo biodistribution, Adrenals ([4]; 4 h): 0.22 ± 0.07 %ID/g
- In vivo biodistribution, Blood ([4]; 4 h): 0.34 ± 0.04 %ID/g
- In vivo biodistribution, Kidney ([4]; 4 h): 1.43 ± 0.34 %ID/g
- In vivo biodistribution, Lg. Int ([4]; 4 h): 28.18 ± 4.57 %ID/g
- In vivo biodistribution, Liver ([4]; 4 h): 0.47 ± 0.15 %ID/g
- In vivo biodistribution, Muscle ([4]; 4 h): 0.08 ± 0.04 %ID/g
- In vivo biodistribution, Pancreas ([4]; 4 h): 0.15 ± 0.03 %ID/g
- In vivo biodistribution, Sm. lnt ([4]; 4 h): 1.94 ± 0.50 %ID/g
- In vivo biodistribution, Spleen ([4]; 4 h): 0.12 ± 0.01 %ID/g
- In vivo biodistribution, Stomach ([4]; 4 h): 3.88 ± 0.54 %ID/g
- In vivo biodistribution, Adrenals ([4]; 24 h): 0.03 ± 0.01 %ID/g
- In vivo biodistribution, Blood ([4]; 24 h): 0.06 ± 0.01 %ID/g
- In vivo biodistribution, Kidney ([4]; 24 h): 0.48 ± 0.10 %ID/g
- In vivo biodistribution, Lg. Int ([4]; 24 h): 1.18 ±0.66 %ID/g
- In vivo biodistribution, Liver ([4]; 24 h): 0.11 ± 0.01 %ID/g
- In vivo biodistribution, Muscle ([4]; 24 h): 0.01 ± 0.01 %ID/g
- In vivo biodistribution, Pancreas ([4]; 24 h): 0.02 ± 0.01 %ID/g
- In vivo biodistribution, Sm. lnt ([4]; 24 h): 0.22 ± 0.04 %ID/g
- In vivo biodistribution, Spleen ([4]; 24 h): 0.04 ± 0.01 %ID/g
- In vivo biodistribution, Stomach ([4]; 24 h): 0.61 ± 0.15 %ID/g
Substance: ^99mTc-Ac-Cys^1,Tyr^3-octreotate [99mTc-2]

- percent intact 99mTc-analogue post purification ([1]; 1 h): 86.2 ± 5.4%
- percent intact 99mTc-analogue post purification ([1]; 2 h): 73.7 ± 4.3%
- percent intact 99mTc-analogue post purification ([1]; 4 h): 60.4 ± 1.8%
- percent intact 99mTc-analogue post purification ([1]; 24 h): 37.9 ± 7.7%
- percent intact 99mTc-analogue post purification ([2]; 1 h): 97.4 ± 1.9%
- percent intact 99mTc-analogue post purification ([2]; 2 h): 97.1 ± 1.5%
- percent intact 99mTc-analogue post purification ([2]; 4 h): 95.2 ± 1.7%
- percent intact 99mTc-analogue post purification ([2]; 24 h): 57.6 ± 7.5%
- percent intact 99mTc-analogue post purification ([3]; 1 mM Cys, 1 h): 95.8 ± 2.4%
- percent intact 99mTc-analogue post purification ([3]; 1 mM Cys, 2 h): 85.3 ± 4.0%
- percent intact 99mTc-analogue post purification ([3]; 1 mM Cys, 4 h): 77.8 ± 3.3%
- percent intact 99mTc-analogue post purification ([3]; 1 mM Cys, 24 h): 45.0 ± 5.8%
- percent intact 99mTc-analogue post purification ([3]; 10 mM Cys, 1 h): 63.9 ± 4.1%
- percent intact 99mTc-analogue post purification ([3]; 10 mM Cys, 2 h): 53.3 ± 3.5%
- percent intact 99mTc-analogue post purification ([3]; 10 mM Cys, 4 h): 42.5 ± 5.6%
- percent intact 99mTc-analogue post purification ([3]; 10 mM Cys, 24 h): 15.0 ± 8.3%
Substance: ^99mTc-Tyr^3-octreotate [99mTc-TATE]
- In vivo biodistribution, Adrenals ([5]; 4 h): 0.14 ± 0.06 %ID/g
- In vivo biodistribution, Blood ([5]; 4 h): 0.44 ± 0.05 %ID/g
- In vivo biodistribution, Kidney ([5]; 4 h): 1.37 ± 0.29 %ID/g
- In vivo biodistribution, Lg. Int ([5]; 4 h): 60.20 ± 6.39 %ID/g
- In vivo biodistribution, Liver ([5]; 4 h): 0.66 ± 0.03 %ID/g
- In vivo biodistribution, Muscle ([5]; 4 h): 0.05 ± 0.01 %ID/g
- In vivo biodistribution, Pancreas ([5]; 4 h): 0.19 ± 0.06 %ID/g
- In vivo biodistribution, Sm. lnt ([5]; 4 h): 2.08 ± 1.08 %ID/g
- In vivo biodistribution, Spleen ([5]; 4 h): 0.20 ± 0.02 %ID/g
- In vivo biodistribution, Stomach ([5]; 4 h): 4.82 ± 0.95 %ID/g
- In vivo biodistribution, Adrenals ([5]; 24 h): 0.01 ± 0.01 %ID/g
- In vivo biodistribution, Blood ([5]; 24 h): 0.05 ± 0.01 %ID/g
- In vivo biodistribution, Kidney ([5]; 24 h): 0.60 ± 0.05 %ID/g
- In vivo biodistribution, Lg. Int ([5]; 24 h): 0.59 ± 0.24 %ID/g
- In vivo biodistribution, Liver ([5]; 24 h): 0.22 ± 0.03 %ID/g
- In vivo biodistribution, Muscle ([5]; 24 h): 0.01 ± 0.01 %ID/g
- In vivo biodistribution, Pancreas ([5]; 24 h): 0.03 ± 0.01 %ID/g
- In vivo biodistribution, Sm. lnt ([5]; 24 h): 0.19 ± 0.01 %ID/g
- In vivo biodistribution, Spleen ([5]; 24 h): 0.05 ± 0.01 %ID/g
- In vivo biodistribution, Stomach ([5]; 24 h): 0.69 ± 0.23 %ID/g

Source: paper PMC3086726 (Nuclear medicine and biology, 2010)
